Assay results from different studies.
Read-out: microbial growth

SMILES | organism | assay | test system | conditions | MIC
O=C(O)c1cn(C2CC2)c2cc(N3CCNCC3)c(F)cc2c1=O | Micrococcus luteus | broth dilution | ATCC10240 |  | 0.98 µg/mL
O=C1NN=C(N=Cc2ccc(O)cc2O)C1=NNn1c(-c2ccccc2)nc2ccccc2c1=O | Micrococcus luteus | broth dilution |  | 24 h | 53.5 µM
O=C(O)CN1C(=O)/C(=C/c2ccc(-c3ccc(N(c4ccccc4)c4ccccc4)cc3)cc2)NC1=S | Micrococcus luteus | broth dilution | ATCC10240 |  | 1.95 µg/mL
CC1=NN(CNc2ccc(O)cc2)C(=O)C1=NNn1c(-c2ccccc2)nc2ccccc2c1=O | Micrococcus luteus | broth dilution |  | 24 h | 53.5 µM
COc1cc2c(N3CCN(C(=O)Nc4ccc(OC(C)C)cc4)CC3)ncnc2cc1OCCCN1CCCCC1 | Staphylococcus aureus |  | NCTC8325 |  | > 30 µM
O=c1[nH]c(NCc2ccc(Cl)c(Cl)c2)nc2ncn(CCCCCN3CCOCC3)c12 | Lactobacillus acidophilus | agar dilution |  | 48 h | 2 µg/mL
O=C1NC(=S)N/C1=C\c1ccc(-c2ccc(N(c3ccccc3)c3ccccc3)cc2)cc1 | Micrococcus luteus | broth dilution | ATCC10240 |  | 62.5 µg/mL
CC1=NN(CNC(=O)c2ccccc2)C(=O)C1=NNn1c(-c2ccccc2)nc2ccccc2c1=O | Micrococcus luteus | broth dilution |  | 24 h | 51.9 µM
O=C(N[C@H](CO)[C@H](O)c1ccc([N+](=O)[O-])cc1)C(Cl)Cl | Micrococcus flavus | broth dilution |  |  | 7 µg/mL
CNC(=O)c1cc(Sc2ccc(NC(=O)Nc3ccc(Cl)c(C(F)(F)F)c3)cc2)ccn1 | Staphylococcus aureus |  | NCTC8325 | 24 h | 1 µM
O=C1NC(=S)S/C1=C\c1ccc(-c2ccc(N(c3ccccc3)c3ccccc3)cc2)c2ccccc12 | Micrococcus luteus | broth dilution | ATCC10240 |  | 250 µg/mL
COc1ccc(S(=O)(=O)N(C(C)=O)c2ccccc2/C=C/c2cc[n+]([O-])cc2)cc1 | Staphylococcus aureus |  | NCTC8325 |  | > 30 µM
O=C(O)CN1C(=O)/C(=C/c2ccc(-c3ccc(N(c4ccccc4)c4ccccc4)cc3)c3ccccc23)NC1=S | Micrococcus luteus | broth dilution | ATCC10240 |  | > 1000 µg/mL
CNC(=O)c1cc(COc2nnc(Nc3ccc(Cl)cc3)c3ccoc23)ccn1 | Staphylococcus aureus |  | NCTC8325 |  | > 30 µM
CC1=NN(CNc2ccc(C(=O)O)cc2)C(=O)C1=NNn1c(-c2ccccc2)nc2ccccc2c1=O | Micrococcus luteus | broth dilution |  | 24 h | 50.5 µM
CN(C)[C@@H]1C(O)=C(C(N)=O)C(=O)[C@@]2(O)C(O)=C3C(=O)c4c(O)cccc4[C@@](C)(O)[C@H]3C[C@@H]12 | Staphylococcus aureus |  | NCTC8325 |  | 0.5 µM
O=c1[nH]c(NCc2ccc(Cl)c(Cl)c2)nc2ncn(CCN3CCOCC3)c12 | Lactobacillus acidophilus | agar dilution |  | 48 h | 4 µg/mL
